Screening results as filed in PubChem.
Vif inh: HIV Vif inhibition; HEK293T cells, Vif self-association by quenched fluorescence, imaging, 24 h; inhibition, % at 7.49 µM; 0.35% of 340,000 active; AID 602346; in the data active means inhibition above about 50%, passing the limit was not always enough
Statin myotox sup: protects C2C12 myotubes from simvastatin toxicity; ATP luminescence, 48 h; scaled: DMSO 0, geranylgeraniol control 100; rescue of ATP level, % at 7.49 µM; 0.78% of 330,000 active; AID 602340;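 active means mean ATP rescue above about 67%, or every replicate alone reaching that limit, limit read from the data, passing the limit was not always enough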;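 further: myotubes were challenged with 10 µM simvastatin during compound exposure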
SR-BI HDL uptake: mouse SR-BI HDL lipid transfer inhibition; Q61009; ldlA[mSR-BI] CHO cells, DiI-HDL uptake fluorescence, 3 h; inhibition, % at 12.5 µM; 0.96% of 320,000 active; AID 488896;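 active means mean replicate inhibition of at least 70% and a set share of replicates each scoring 70 or more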
Target sequence (Q61009 whole entry, looked up): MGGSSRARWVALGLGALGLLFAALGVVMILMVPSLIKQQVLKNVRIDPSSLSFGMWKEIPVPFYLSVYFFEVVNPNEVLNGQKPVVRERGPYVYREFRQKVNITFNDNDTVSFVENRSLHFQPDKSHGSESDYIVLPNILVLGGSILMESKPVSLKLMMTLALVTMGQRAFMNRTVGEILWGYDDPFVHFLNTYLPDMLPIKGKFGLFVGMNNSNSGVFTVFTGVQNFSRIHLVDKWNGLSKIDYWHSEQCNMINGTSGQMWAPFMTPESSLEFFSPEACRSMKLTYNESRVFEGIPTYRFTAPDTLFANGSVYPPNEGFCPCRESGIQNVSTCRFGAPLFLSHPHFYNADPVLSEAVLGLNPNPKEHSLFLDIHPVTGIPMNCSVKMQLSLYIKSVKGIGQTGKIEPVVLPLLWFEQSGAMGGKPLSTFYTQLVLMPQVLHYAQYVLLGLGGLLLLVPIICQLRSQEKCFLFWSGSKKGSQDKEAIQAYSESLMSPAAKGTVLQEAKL
SR-BI DiI-HDL act: activators of SR-BI mediated HDL lipid uptake | activation, % at 12.5 µM | 0.096% of 320,000 active | CHO ldlA[mSR-BI] cells, DiI-HDL uptake fluorescence, 3 h; 100 = double the neutral-control signal;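 active means mean replicate activation of at least 60% and every replicate at or above 60%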
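Material – SR-BI-overexpressing, LDLR-lacking CHO cells · Medium – BSA-supplemented, HEPES-buffered Ham's F12, pH 7.4 · Doses – single concentration · Times – compound with DiI-HDL co-incubation, 3 h at 37 °C · Measured by – bottom-read fluorescence, 550/595 nm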
Hits are given with their value. In the library only some 1.7% were active in any assay of this set; here they are far more common.

`Cc1noc(C)c1NC(=O)Nc1cccc2c1O[C@H](CN(C)Cc1ccc3c(c1)OCO3)[C@@H](C)CN([C@@H](C)CO)C2=O` gave Statin myotox sup inactive.
COc1ccc(/C(O)=C2/C(=O)C(=O)N(CCN3CCOCC3)C2c2ccccn2)cc1OC (configuration not stated) was read as Vif inh inactive, Statin myotox sup inactive, SR-BI HDL uptake inactive and SR-BI DiI-HDL act inactive.
Cn1c(SCC(=O)c2ccccc2)nnc1-c1ccccn1 was read as Vif inh inactive, Statin myotox sup inactive, SR-BI HDL uptake inactive and SR-BI DiI-HDL act inactive.
`CC(C)c1ccc(NC(=O)COc2ccc(S(=O)(=O)N3CCOCC3)cc2)cc1` gave Vif inh inactive, Statin myotox sup inactive, SR-BI HDL uptake inactive and SR-BI DiI-HDL act inactive.
`CCOc1ccc(S(=O)(=O)N2CCCCC2)cc1NC(=O)C1CCCC1` gave Vif inh inactive and Statin myotox sup inactive.
Screening Cc1ccc(S(=O)(=O)N2CCCCC2C(=O)O)cc1 (configuration not stated) returned Vif inh inactive, SR-BI HDL uptake inactive and SR-BI DiI-HDL act inactive.
`CO[C@@H]1CN(C)C(=O)c2cc(NC(=O)C3CC3)ccc2OC[C@@H](C)N(Cc2cncnc2)C[C@@H]1C` gave Statin myotox sup inactive.
For CCCN1C(=O)/C(=C\C=C2/C=CN(CC)c3ccccc32)SC1=S the results were Vif inh inactive, SR-BI HDL uptake 146 and SR-BI DiI-HDL act inactive.
O=C(COc1ccc([N+](=O)[O-])cc1)Nc1ccc(S(=O)(=O)N2CCOCC2)cc1 was read as Vif inh 54.8 and Statin myotox sup inactive.
For CCOC(=O)C1=C(C)N[C@@]2(O)c3ccccc3C(=O)[C@@]12O the results were Vif inh inactive, Statin myotox sup 130, SR-BI HDL uptake inactive and SR-BI DiI-HDL act inactive.
Screening O=C(c1ccc2c(c1)OCO2)N1C[C@H]2[C@@H](c3ccccc31)[C@H](CO)N2Cc1ccccc1Cl returned Statin myotox sup inactive.
For CCSc1nc2sc3c(c2c(=O)n1-c1ccc(OC)cc1)CCN(C)C3 the results were Vif inh inactive, Statin myotox sup 101, SR-BI HDL uptake inactive and SR-BI DiI-HDL act inactive.
Screening O=C(CCCN1C(=O)/C(=C\c2cccc(Br)c2)SC1=S)Nc1ccc(C(=O)O)cc1 returned Vif inh 77 and Statin myotox sup inactive.
Screening COCCNC(=O)C[C@H]1C[C@@H]2c3cc(NC(=O)COC)ccc3O[C@@H]2[C@@H](CO)O1 returned Statin myotox sup inactive.
C[C@H](CO)N1C[C@H](C)[C@H](CN(C)C(=O)Cc2cccnc2)Oc2ncc(C3=CCCCC3)cc2C1=O was read as Statin myotox sup inactive.
For CCCN(CCC)C(=O)Cn1c(=O)n(CCCCC(=O)NC2CCCC2)c(=O)c2ccccc21 the results were Vif inh inactive, Statin myotox sup 96.5, SR-BI HDL uptake inactive and SR-BI DiI-HDL act inactive.
`COCc1cn(CC[C@@H]2CC[C@H](NC(=O)c3ccc(F)cc3)[C@@H](CO)O2)nn1` gave Statin myotox sup inactive.
For COc1ccc(C(=O)Nc2cccc(C(=O)N/N=C/c3ccc(OC)cc3OC)c2)cc1 the results were Vif inh inactive, Statin myotox sup inactive, SR-BI HDL uptake 90 and SR-BI DiI-HDL act inactive.
COc1ccc(NC(=O)c2cc3ccccc3cc2OC)cc1OC was read as Vif inh inactive, SR-BI HDL uptake 70.4 and SR-BI DiI-HDL act inactive.
CO[C@H]1CN(C)C(=O)c2cc(NS(=O)(=O)c3cn(C)cn3)ccc2OC[C@@H](C)N(Cc2cccc(F)c2)C[C@H]1C was read as Statin myotox sup inactive.
COc1ccc(/C(O)=C2/C(=O)C(=O)N(CCN(C)C)C2c2ccccn2)cc1OC (configuration not stated) was read as Statin myotox sup 118, SR-BI HDL uptake inactive and SR-BI DiI-HDL act inactive.
O=C(COc1ccc(S(=O)(=O)N2CCOCC2)cc1)NC1CC1 was read as Vif inh 52.2 and Statin myotox sup inactive.
`C[C@H](CO)N1C[C@H](C)[C@@H](CN(C)Cc2ccc(C(F)(F)F)cc2)Oc2ccc(NC(=O)Cc3cn(C)c4ccccc34)cc2C1=O` gave Statin myotox sup inactive.
Screening CC(C)NC(=O)N[C@H]1CC[C@@H](CCNS(=O)(=O)c2ccc(F)cc2)O[C@@H]1CO returned Statin myotox sup inactive.
Cc1nn(C)cc1CNC(=O)Nc1ccc(Br)cc1Cl was read as Vif inh inactive, Statin myotox sup inactive, SR-BI HDL uptake inactive and SR-BI DiI-HDL act inactive.
